Assay [1] has as its system Bacillus subtilis. The assay is described as follows: Antibacterial activity against Bacillus subtilis ATCC 11562 by broth dilution colorimetric assay. It is filed as functional. An outline of the steps: (§1)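 Modified broth dilution colorimetric assay in 96-well plates, run against a plant- and human-pathogen panel. Both MIC and median inhibitory concentration (IC50) were determined. Streptomycin sulfate served as the positive control.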

Assay [2] in a line: Cytotoxicity against human MCF7 cells by MTT assay. The format is functional, cell-based. An outline of the steps: (§2)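 Microculture tetrazolium (MTT) assay on a panel of human carcinoma cell lines: colon HCT-116, hepatocellular HepG2, gastric BGC-823, NSCLC NCI-H1650, ovarian A2780, melanoma A375, lung adenocarcinoma A549, breast MCF-7 and pancreatic Capan2. IC50 values are reported in μM.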

The next assay relates to Pyricularia oryzae. The assay is described as follows: Antifungal activity against Magnaporthe oryzae assessed as inhibition of spore germination after 8 hrs by microscopic analysis. It is filed as functional. An outline of the steps: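 Spores taken from 7-day-old M. oryzae cultures (2 × 10^6 spores per mL). Compound in 10% aqueous ethanol was mixed 1:1 with the spore suspension on a concave slide and kept in a dark moist chamber at 25 °C for 8 h. Germination was counted by microscope. Inhibition % = [(Gc − Gt)/Gc] × 100 against 10% ethanol control, with triplicates. IC50 was obtained by linear regression; carbendazim served as positive control.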

The nature of assay [3]: Cytotoxicity against human Capan2 cells by MTT assay. The format is functional, cell-based. Conditions: Capan-2. An outline of the steps:
as §2

Assay [4] can be described thus: Antibacterial activity against Ralstonia solanacearum ATCC 11696 by broth dilution colorimetric assay. The format is functional, Ralstonia solanacearum K60-1. An outline of the steps:
(§3)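 Modified broth dilution colorimetric assay in 96-well plates, reporting both minimum inhibitory concentration (MIC) and median inhibitory concentration (IC50). Streptomycin sulfate served as positive control.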

Assay [5] concerns Staphylococcus haemolyticus. The assay is described as follows: Antibacterial activity against Staphylococcus haemolyticus ATCC 29970 by broth dilution colorimetric assay. The format is functional. The method in brief:
as §1

Assay [6] in a line: Cytotoxicity against human A375 cells by MTT assay. As to conditions: A-375. It is filed as functional, cell-based. The method in brief: as §2
The nature of assay [7]: Cytotoxicity against human A549 cells by MTT assay. It is filed as functional, cell-based. An outline of the steps:
as §2

Assay [8] concerns Xanthomonas euvesicatoria. The assay is described as follows: Antibacterial activity against Xanthomonas vesicatoria ATCC 11633 by broth dilution colorimetric assay. It is filed as functional. The method in brief: as §1
The nature of assay [9]: Cytotoxicity against human HCT116 cells by MTT assay. As to conditions: HCT-116. It is filed as functional, cell-based. An outline of the steps: as §2
The test system of assay [10] is Agrobacterium tumefaciens. The assay is described as follows: Antibacterial activity against Agrobacterium tumefaciens ATCC 11158 by broth dilution colorimetric assay. It is filed as functional. The method in brief:
as §1

The subject of assay [11] is Pseudomonas amygdali pv. lachrymans. The assay is described as follows: Antibacterial activity against Pseudomonas lachrymans ATCC 11921 by broth dilution colorimetric assay. The format is functional. The method in brief:
as §1

A short description of assay [12]: Cytotoxicity against human A2780 cells by MTT assay. The format is functional, cell-based. An outline of the steps: as §2
Assay [13] is described as follows: Cytotoxicity against human BGC823 cells by MTT assay. It is filed as functional, cell-based. As to conditions: BGC-823. An outline of the steps: as §2
Assay [14] can be described thus: Cytotoxicity against human HepG2 cells by MTT assay. The format is functional, cell-based. The method in brief:
as §2

Assay [15] is described as follows: Cytotoxicity against human NCI-H1650 cells by MTT assay. The format is functional, cell-based. An outline of the steps: as §2
Assay [16] deals with Xanthomonas euvesicatoria. The assay is described as follows: Antibacterial activity against Xanthomonas vesicatoria ATCC 11633 after 24 hrs by MTT based broth dilution colorimetric assay. The format is functional. Conditions: ATCC 11633, 24 h. The method in brief:
as §3

Assay [17] concerns Agrobacterium tumefaciens. The assay is described as follows: Antibacterial activity against Agrobacterium tumefaciens ATCC 11158 after 24 hrs by MTT based broth dilution colorimetric assay. It is filed as functional. Conditions: ATCC 11158, 24 h.
In assay [18] the test system is Pseudomonas amygdali pv. lachrymans. The assay is described as follows: Antibacterial activity against Pseudomonas lachrymans ATCC 11921 after 24 hrs by MTT based broth dilution colorimetric assay. The format is functional. As to conditions: ATCC 11921, 24 h. An outline of the steps: as §3
The subject of assay [19] is Bacillus subtilis. The assay is described as follows: Antibacterial activity against Bacillus subtilis ATCC 11562 after 24 hrs by MTT based broth dilution colorimetric assay. The format is functional. Conditions: ATCC 11562, 24 h.

SMILES strings stand for the structures. pIC50: −log10 of the molar value. Values after ≈ are worked out from the molar mass of the structure shown.

Consider `COc1cc(O)c2c(=O)oc3c(c2c1)[C@@](C)(O)C[C@@H](OC)[C@@]31C[C@@H](O)C(=O)O1`, for which the 50% inhibitory concentration (IC50) with Bacillus subtilis [1] is 45.5 µg/mL (≈ 116 µM); in the assay on Pyricularia oryzae, over 200 µg/mL; in assay [10] it was 56.7 µg/mL (≈ 145 µM); in assay [11], 44.7 µg/mL (≈ 114 µM). Further, the MIC with Bacillus subtilis [1] was 75 µg/mL (≈ 191 µM); in [4], over 200 µg/mL; in [5] it was over 200 µg/mL; in [8] it was over 200 µg/mL; in [10], 100 µg/mL (≈ 255 µM); in assay [11], 100 µg/mL (≈ 255 µM). For the same molecule, the pIC50 in [2], in [3], in assay [6], in [7] and in assay [9] was under 4.30 in each case.

For the molecule `COC1=C[C@](C)(O)c2c(oc(=O)c3c(O)cc(OC)cc23)C1=O`, the MIC (in the assay with Bacillus subtilis [1]; in assay [4]; in assay [5]; in [8]; in assay [10]; in [11]) was over 200 µg/mL in each case. The pIC50 in [2], in assay [3], in assay [6], in assay [7] and in assay [9] was under 4.30 in each case. The IC50 in the assay on Pyricularia oryzae came out at 82.1 µg/mL (≈ 258 µM).

Take `COc1cc(O)c2c(=O)oc3c(c2c1)[C@@](C)(O)C[C@H](OC)[C@@]31C[C@@H](O)C(=O)O1`: the MIC (against Bacillus subtilis [1]; in [4]; in assay [5]; in assay [8]; in assay [10]; in assay [11]) was over 200 µg/mL in each case.

Turning to `COc1cc(O)c2c(=O)oc3c(c2c1)[C@@](C)(O)C(Cl)=C(O)C3=O`, the IC50 came out at 44.6 µg/mL (≈ 132 µM) with Bacillus subtilis [1]; 36.5 µg/mL (≈ 108 µM) in assay [4]; 7 µg/mL (≈ 20.7 µM) in [5]; 52.5 µg/mL (≈ 155 µM) in assay [8]; 47.3 µg/mL (≈ 140 µM) in [10]; 4.3 µg/mL (≈ 12.7 µM) in assay [11]. The MIC came to 100 µg/mL (≈ 295 µM) in the assay with Bacillus subtilis [1]; 50 µg/mL (≈ 148 µM) in [4]; 25 µg/mL (≈ 73.8 µM) in assay [5]; 100 µg/mL (≈ 295 µM) in assay [8]; 100 µg/mL (≈ 295 µM) in assay [10]; 25 µg/mL (≈ 73.8 µM) in [11]. Besides, the negative logarithm of the IC50 (pIC50) in assay [2] is under 4.30; in [3] it was under 4.30; in assay [6], under 4.30; in assay [7], 4.59; in assay [9], 4.43.

For `COc1cc(O)c2c(=O)oc3c(O)c(OC)c(Cl)c(C)c3c2c1`, the pIC50 in [12], in assay [13], in [14], in assay [9] and in assay [15] was under 5.00 in each case. Moreover, the IC50 in the assay with Bacillus subtilis [1] is 22.4 µg/mL (≈ 66.5 µM); with Pyricularia oryzae, over 200 µg/mL; in [4], 24.2 µg/mL (≈ 71.9 µM); in assay [5], 26.7 µg/mL (≈ 79.3 µM); in assay [8], 15.9 µg/mL (≈ 47.2 µM); in assay [10] it was 15 µg/mL (≈ 44.5 µM). For the same molecule, the IC50 in [11] came to 16.4 µg/mL (≈ 48.7 µM). Also, the MIC (against Bacillus subtilis [1]; in [4]; in [5]; in assay [8]; in [10]; in assay [11]) was 50 µg/mL (≈ 148 µM) each time.

As for `COc1cc(O)c2c(=O)oc3cc(O)c(Cl)c(C)c3c2c1`, the IC50 (in assay [16]; in [17]; in assay [18]; in the assay with Bacillus subtilis [19]) was 16.7 to 34.3 µg/mL (≈ 54.5 to 112 µM) throughout. Also, the pIC50 in assay [2], in [3], in assay [6], in assay [7] and in assay [9] was under 4.30 each time.

As for `Cc1c(Cl)c(O)cc2oc(=O)c3c(O)cc(O)cc3c12`, the pIC50 in [12], in assay [13], in assay [14], in [9] and in assay [15] was under 5.00 in each case. In addition, the IC50 in the assay on Bacillus subtilis [1] came out at 18.6 µg/mL (≈ 63.6 µM); with Pyricularia oryzae, 9.9 µg/mL (≈ 33.8 µM); in assay [4], 12.4 µg/mL (≈ 42.4 µM); in assay [8], 22.7 µg/mL (≈ 77.6 µM); in assay [10] it was 16.3 µg/mL (≈ 55.7 µM). The MIC was 50 µg/mL (≈ 171 µM) against Bacillus subtilis [1]; 50 µg/mL (≈ 171 µM) in assay [4]; over 200 µg/mL in [5]; 75 µg/mL (≈ 256 µM) in assay [8]; 50 µg/mL (≈ 171 µM) in assay [10]; over 200 µg/mL in assay [11].

(Values after ChEMBL document CHEMBL3865820, “Bioactive Dibenzo-α-pyrone Derivatives from the Endophytic Fungus Rhizopycnis vagum Nitaf22” (J Nat Prod, 2016).)
